# Calls of active or inactive are those of the source. The rule behind the calls is not given here.
# What was measured:
# [1] = system: KB; test: Cell cycle arrest in human KB cells assessed as accumulation at G2/M phase at 1 uM after 96 hrs by propidium iodide staining-based flow cytometry (reference value: 13.2%); assay type: functional
# [2] = system: KB; test: Cytotoxicity against human KB cells expressing human RFC/FRalpha/PCFT assessed as depletion of ATP pools at 1 uM after 24 hrs by ion-pair HPLC analysis; assay type: functional
# Method in brief: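 KB cells in FF-RPMI/10% DFBS with 2 mM glutamine and 2 nM LCV were exposed to 1 μM drug for 24 h. They were trypsinized and washed, and nucleotides were extracted. ATP was quantified by reversed-phase ion-pair HPLC on a C18 column. Results are means ± standard errors.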
# [3] = system: KB; test: Cytotoxicity against human KB cells expressing human RFC/FRalpha/PCFT after 96 hrs by CellTitre-Blue fluorescence assay in presence of thymidine; assay type: functional, cell-based
# Method in brief: (§1)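 KB cells were grown in FF-RPMI with DFBS and 2 nM LCV, exposed to antifolate (0–1 μM) for 96 h at 37 °C, and read by CellTiter-Blue fluorescence. IC50 was taken from dose–response curves relative to untreated cells. Protection arms added adenosine 60 μM, thymidine 10 μM, AICA 320 μM, or folic acid 200 nM. Means of 3–10 experiments.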
# [4] = target: T1, Reduced folate transporter (Homo sapiens) (UniProt P41440); test: Inhibition of human RFC expressed in chinese hamster PC43-10 cells assessed as reduction of [3H]MTX uptake at 10 uM after 48 hrs by scintillation counting analysis relative to control; assay type: cell-based
# T1 sequence (whole entry): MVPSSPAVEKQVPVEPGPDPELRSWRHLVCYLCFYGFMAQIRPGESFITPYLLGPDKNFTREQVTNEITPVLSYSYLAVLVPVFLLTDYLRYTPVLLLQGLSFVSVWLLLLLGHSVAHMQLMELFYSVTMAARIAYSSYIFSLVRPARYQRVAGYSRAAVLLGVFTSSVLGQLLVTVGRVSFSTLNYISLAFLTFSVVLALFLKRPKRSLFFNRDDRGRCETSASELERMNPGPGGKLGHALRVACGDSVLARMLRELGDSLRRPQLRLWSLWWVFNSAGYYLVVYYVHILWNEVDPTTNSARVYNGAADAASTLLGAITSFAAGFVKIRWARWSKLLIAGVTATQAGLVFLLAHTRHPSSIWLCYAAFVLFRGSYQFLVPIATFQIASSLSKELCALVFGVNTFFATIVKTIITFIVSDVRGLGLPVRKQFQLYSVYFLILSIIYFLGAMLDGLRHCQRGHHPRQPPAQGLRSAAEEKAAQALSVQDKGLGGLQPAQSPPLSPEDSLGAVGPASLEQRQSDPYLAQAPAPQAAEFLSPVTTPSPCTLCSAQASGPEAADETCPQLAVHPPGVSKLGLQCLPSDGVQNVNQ
# Method in brief: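 PC43-10 CHO cells expressing human RFC (~1.5 × 10^6) were seeded 48 h before assay. Uptake of 0.5 μM [3H]MTX was run in Hank's balanced salts for 2 min at 37 °C, with or without 10 μM unlabelled inhibitor, and stopped with ice-cold PBS. Cells were dissolved in 0.5 N NaOH, counted by scintillation and normalised to Folin-phenol protein (pmol/mg). RFC-null R2 cells gave baseline. Three experiments.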
# [5] = system: KB; test: Cytotoxicity against human KB cells expressing human RFC/FRalpha/PCFT after 96 hrs by CellTitre-Blue fluorescence assay; assay type: functional, cell-based; method in brief: as §1
smiles,measurement,setting,value
Nc1nc2[nH]cc(CCCCc3ccc(C(=O)N[C@@H](CCC(=O)O)C(=O)O)cc3)c2c(=O)[nH]1,Activity,[1],2.3%
same,inhibition at 1 µM,[2],> 90%
same,Activity,[3],Active
same,inhibition,[4],> 90%
same,IC50,[5],12.7 nM

# — ChEMBL document CHEMBL3102834, “Discovery of 5-substituted pyrrolo[2,3-d]pyrimidine antifolates as dual-acting inhibitors of glycinamide ribonucleotide formyltransferase and 5-aminoimidazole-4-carboxamide ribonucleotide formyltransferase in de novo purine nucleotide biosynthesis: implications of inhibiting …” (J Med Chem, 2013)
